# Published values gathered from unrelated publications.
# Each line is one published result; the experiments were not run side by side.
Structure (SMILES),species,matrix,route,dose,setting,Tmax [h]
C[C@@]1(c2cc(NC(=O)c3ccc(C#N)cn3)ccc2F)C=CSC(N)=N1,human,plasma,oral,1 mg,single dose,0.89
CC(C)n1cc(C#N)c2cc(-n3cc(C(=O)O)cn3)ccc21,human,plasma,oral,100 mg,"multiple doses, once daily, steady state",2.5
CCc1nc(C(N)=O)c(Nc2ccc(N3CCC(N4CCN(C)CC4)CC3)c(OC)c2)nc1NC1CCOCC1,human,plasma,oral,40 mg,"multiple doses, patients",4.01
COc1ccc([C@@H]2CN(C(=O)[C@@H](O)CO)C[C@@]2(C)[C@@H](C)O)cc1OC1CN(c2ccc(C)cn2)C1,human,plasma,oral,0.5 mg,"single dose, healthy volunteers",1.5
C#C[C@]1(COP(=O)(O)OP(=O)(O)OP(=O)(O)O)O[C@@H](n2cnc3c(N)nc(F)nc32)C[C@@H]1O,human,plasma,oral,30 mg,single dose,24
CC(C)(O)c1ccccc1-c1ccc2[nH]c(/C=C/c3ccc(C(F)(F)F)cc3)nc2c1,male human,plasma,oral,2 mg,"single dose, fasted",3.94
C[C@@H](Nc1cc(F)cc(F)c1)c1cc(C(=O)N(C)C)cc2c(=O)cc(N3CCOCC3)oc12,human,plasma,oral,300 mg,"single dose, patients",1.21
CS(=O)(=O)CCC#N,human,plasma,oral,100 mg,"multiple doses, once daily",1
NS(=O)(=O)NCCNc1nonc1C(=NO)Nc1ccc(F)c(Br)c1,human,plasma,oral,300 mg,"multiple doses, twice daily, steady state, patients",2
C=CC(=O)N(C)CCOc1c(N)ncnc1-c1cc(F)cc(NC(=O)c2ccc(C3CC3)cc2F)c1C,human,blood,oral,400 mg,"single dose, healthy volunteers",1.24
CC(C)(Sc1ccncc1-c1ccc(C#N)c2ccccc12)C(=O)O,male human,plasma,oral,10 mg,"multiple doses, once daily",1
c1cnc2ccc(Nc3nc(NC4CC4)c4nc[nH]c4n3)cc2c1,human,plasma,oral,200 mg/m²,patients,5.7
Cc1nc(NC(=O)N2CCC[C@H]2C(N)=O)sc1-c1ccnc(C(C)(C)C(F)(F)F)c1,human,plasma,oral,400 mg,patients,2
O=C(Nc1c(Cl)cncc1Cl)c1ccc(OC(F)F)c(OCC2CC2)c1,human,plasma,oral,0.375 mg,single dose,0.5
Cn1cc(-c2ccc(S(=O)(=O)[C@@H]3C[C@@H](C(=O)NC4(C#N)CC4)N(C(=O)C4(C(F)(F)F)CC4)C3)c(C(F)(F)F)c2)cn1,human,plasma,oral,1 mg,"single dose, fasted, healthy volunteers",4
CCc1nc2c(C)cc(N3CCN(CC(=O)N4CC(O)C4)CC3)cn2c1N(C)c1nc(-c2ccc(F)cc2)c(C#N)s1,human,plasma,oral,1000 mg,"fed, healthy volunteers",2
COc1cc(N2CCC(N3CCN(C)CC3)CC2)ccc1Nc1ncnc(Nc2ccccc2S(=O)(=O)C(C)C)n1,human,plasma,oral,50 mg,"multiple doses, patients",2.99
CO[C@@H]1[C@H](OC(=O)N2CC(CCN3CCOCC3)C2)CC[C@]2(CO2)[C@H]1[C@@]1(C)O[C@@H]1CC=C(C)C,human,plasma,subcutaneous,2.4 mg,"single dose, healthy volunteers",0.25
